Data as given in ChEMBL document CHEMBL1138606, “The discovery of tropane derivatives as nociceptin receptor ligands for the management of cough and anxiety” (Bioorg Med Chem Lett, 2009).
Active and inactive are the calls of the source. No cut-off for these calls is given here.

Experiments:
[1] = target: T1, Mu-type opioid receptor (Homo sapiens, UniProt P35372); experiment: Displacement of [3H]diprenorphine from human mu opioid receptor expressed in CHO cells; assay type: cell-based
[2] = target: T2, Nociceptin receptor (Homo sapiens, UniProt P41146); experiment: Displacement of [125I][Tyr14]nociceptin from human cloned NOP receptor expressed in CHO cells; assay type: cell-based
T2 sequence (P41146 whole entry): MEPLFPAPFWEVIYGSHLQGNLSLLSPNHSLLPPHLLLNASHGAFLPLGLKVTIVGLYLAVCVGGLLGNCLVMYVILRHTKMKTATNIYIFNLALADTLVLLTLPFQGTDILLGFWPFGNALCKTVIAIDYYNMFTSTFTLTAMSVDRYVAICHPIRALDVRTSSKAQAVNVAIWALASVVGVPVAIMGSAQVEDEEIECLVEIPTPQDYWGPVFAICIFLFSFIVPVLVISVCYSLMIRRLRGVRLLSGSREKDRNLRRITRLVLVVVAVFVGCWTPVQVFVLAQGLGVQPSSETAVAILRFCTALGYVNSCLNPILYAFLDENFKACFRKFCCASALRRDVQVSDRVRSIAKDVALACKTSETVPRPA

[3] = target: T3, Nuclear receptor subfamily 1 group I member 2 (Homo sapiens, UniProt O75469); experiment: Activity at human PXR assessed as induction of CYP3A4 activity in human hepatocytes at 1 uM relative to rifampicin; assay type: cell-based, Hepatocyte
T3 sequence (O75469 whole entry): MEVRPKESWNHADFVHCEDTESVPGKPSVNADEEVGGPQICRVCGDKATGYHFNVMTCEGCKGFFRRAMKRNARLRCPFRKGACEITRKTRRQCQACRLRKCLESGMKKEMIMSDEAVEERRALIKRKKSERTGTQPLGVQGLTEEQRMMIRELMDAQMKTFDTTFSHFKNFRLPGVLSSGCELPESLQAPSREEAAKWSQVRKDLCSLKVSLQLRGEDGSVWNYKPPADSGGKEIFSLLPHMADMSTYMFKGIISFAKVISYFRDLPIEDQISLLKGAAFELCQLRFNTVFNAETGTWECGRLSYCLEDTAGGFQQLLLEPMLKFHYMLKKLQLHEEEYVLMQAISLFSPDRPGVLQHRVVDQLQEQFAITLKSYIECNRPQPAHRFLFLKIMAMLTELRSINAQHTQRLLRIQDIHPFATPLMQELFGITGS

[4] = target: T2, Nociceptin receptor; experiment: Agonist activity at human NOP assessed as stimulation of GDP-induced [35S]GTPgammaS binding; assay type: functional
Outline: (§1)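 Functional agonism measured as enhancement of [35S]GTPγS binding in the presence of GDP, using membranes from cells transfected with the receptor. Values are means of 2–3 experiments.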

[5] = target: T1, Mu-type opioid receptor; experiment: Agonist activity at human mu opioid assessed as stimulation of GDP-induced [35S]GTPgammaS binding; assay type: functional; outline: as §1
[6] = tested on: Cavia porcellus; experiment: Antitussive activity against capsaicin-induced cough in po dosed Hartley guinea pig model after 2 hrs; assay type: functional
[7] = target: T1, Mu-type opioid receptor; experiment: Binding affinity to human mu opioid assessed as stimulation of GDP-induced [35S]GTPgammaS binding at 10 uM; assay type: functional
Outline: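 Agonist function read as enhancement of [35S]GTPγS binding to receptor-expressing membranes in the presence of GDP. Percent stimulation is given at 10 µM test compound. Values are means of at least 2–3 experiments.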

[8] = tested on: Cavia porcellus; experiment: Antitussive activity against capsaicin-induced cough in po dosed Hartley guinea pig model after 2 hrs in presence naltrexone; assay type: functional, organism-based
[9] = species on record: Cavia porcellus; experiment: Anxiolytic activity in Dunkin-Hartley guinea pig pup assessed as reduction in number of vocalization produced due to separation measured after 2 hrs; assay type: functional
[10] = target: Delta-type opioid receptor (Homo sapiens, UniProt P41143); experiment: Displacement of [3H]diprenorphine from human delta opioid receptor expressed in CHO cells; assay type: cell-based
Sequence of Delta-type opioid receptor (P41143 whole entry): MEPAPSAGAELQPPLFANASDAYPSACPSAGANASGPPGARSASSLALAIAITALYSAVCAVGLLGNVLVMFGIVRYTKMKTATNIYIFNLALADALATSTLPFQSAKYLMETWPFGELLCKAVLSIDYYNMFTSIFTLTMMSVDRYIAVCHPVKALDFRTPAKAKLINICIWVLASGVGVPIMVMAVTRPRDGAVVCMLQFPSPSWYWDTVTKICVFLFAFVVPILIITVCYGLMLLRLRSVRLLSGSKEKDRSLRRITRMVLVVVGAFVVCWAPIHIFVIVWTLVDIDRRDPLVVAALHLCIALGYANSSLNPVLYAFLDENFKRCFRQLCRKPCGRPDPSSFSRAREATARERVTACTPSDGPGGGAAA

[11] = target: Kappa-type opioid receptor (Homo sapiens, UniProt P41145); experiment: Displacement of [3H]diprenorphine from human kappa opioid receptor expressed in CHO cells; assay type: cell-based
Sequence of Kappa-type opioid receptor (P41145 whole entry): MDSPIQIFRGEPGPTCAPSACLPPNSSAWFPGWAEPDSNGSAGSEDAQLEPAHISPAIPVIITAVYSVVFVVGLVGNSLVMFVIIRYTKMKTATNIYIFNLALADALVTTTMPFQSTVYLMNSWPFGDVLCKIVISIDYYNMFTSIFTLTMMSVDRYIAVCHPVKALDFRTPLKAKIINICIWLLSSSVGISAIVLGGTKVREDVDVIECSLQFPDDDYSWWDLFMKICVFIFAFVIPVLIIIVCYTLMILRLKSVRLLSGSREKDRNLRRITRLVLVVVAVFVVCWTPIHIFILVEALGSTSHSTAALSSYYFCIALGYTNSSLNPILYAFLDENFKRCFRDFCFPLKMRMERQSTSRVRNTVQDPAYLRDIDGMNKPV

[12] = tested on: Cavia porcellus; experiment: Antitussive activity against capsaicin-induced cough in po dosed Hartley guinea pig model after 2 hrs in presence J113397; assay type: functional, organism-based
[13] = tested on: Rattus norvegicus; experiment: Anxiolytic activity in po dosed CD rats assessed as suppression of conditioned paw licking administered twice per day for 14 days measured after 2 hrs of last dose; assay type: functional
[14] = tested on: Cavia porcellus; experiment: Antitussive activity against capsaicin-induced cough in po dosed Hartley guinea pig model after 2 hrs in presence naloxone; assay type: functional, organism-based
[15] = Cmax in rat at 3 mg/kg, po; assay type: ADME, organism-based; design: dose 3 mg/kg, route oral; settings: in vivo
[16] = AUC (0 to 24 hrs) in rat at 3 mg/kg, po; assay type: ADME, organism-based; design: time < 24 hr, dose 3 mg/kg, route oral; settings: plasma
[17] = tested on: Rattus norvegicus; experiment: Volume of distribution at steady state in rat at 3 mg/kg, po; assay type: ADME, organism-based; design: dose 3 mg/kg, route oral; settings: in vivo
[18] = Oral bioavailability in rat at 3 mg/kg; assay type: ADME, organism-based; settings: in vivo
[19] = Half life in rat at 3 mg/kg, po; assay type: ADME, organism-based; design: dose 3 mg/kg, route oral; settings: in vivo
[20] = Clearance in rat at 3 mg/kg, po; assay type: ADME, organism-based; design: dose 3 mg/kg, route oral; settings: in vivo

T1 sequence (P35372 whole entry): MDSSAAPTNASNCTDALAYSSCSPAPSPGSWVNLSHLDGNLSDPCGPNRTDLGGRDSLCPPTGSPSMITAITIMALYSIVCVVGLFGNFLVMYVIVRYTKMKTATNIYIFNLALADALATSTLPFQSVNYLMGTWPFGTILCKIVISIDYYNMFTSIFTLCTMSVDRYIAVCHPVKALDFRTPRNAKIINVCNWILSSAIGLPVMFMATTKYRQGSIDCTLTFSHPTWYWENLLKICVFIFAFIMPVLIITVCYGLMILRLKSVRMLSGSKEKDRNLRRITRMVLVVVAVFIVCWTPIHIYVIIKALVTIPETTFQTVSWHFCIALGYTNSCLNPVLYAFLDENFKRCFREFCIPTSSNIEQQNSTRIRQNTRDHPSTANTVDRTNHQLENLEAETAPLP

Row | SMILES | Ki [1] [nM] | Ki [2] [nM] | EC50 [4] [nM] | EC50 [5] [nM] | also measured
1 | Cc1ccc(C(c2ccccc2Cl)N2C3CCC2CC(O)(CCCO)C3)c(Cl)c1 (stereo not drawn) | 306 | 7.4 | – | – | –
2 | CC(O)CNC(=O)C1(c2ccccc2)CC2CCC(C1)N2C(c1ccccc1Cl)c1ccccc1Cl (stereo not drawn) | 57 | 11 | – | – | Ratio [3]: 2.38
3 | Cc1ccc(C(c2ccccc2Cl)N2C3CCC2CC(O)(c2cccc(F)c2)C3)c(Cl)c1 (stereo not drawn) | 57 | 2.7 | 16 | 894 | –
4 | OCC1(c2ccccc2)CC2CCC(C1)N2C(c1ccccc1Cl)c1ccccc1Cl (stereo not drawn) | 627 | 6 | 136 | 2140 | –
5 | COc1ccc(C2(C(N)=O)CC3CCC(C2)N3C(c2ccccc2Cl)c2ccccc2Cl)cc1 (stereo not drawn) | 59 | 22 | – | – | Ratio [3]: 0.06
6 | OC1CC2CCC(C1)N2C(c1ccccc1Cl)c1ccccc1Cl (stereo in doubt; 11a) | – | 198 | – | – | –
7 | OC1(c2ccccc2)CC2CCC(C1)N2C(c1ccccc1)c1ccccc1 (stereo not drawn) | 94 | – | – | – | Activity [6]: inactive
8 | CC(C)NC(=O)C1(c2ccccc2)CC2CCC(C1)N2C(c1ccccc1Cl)c1ccccc1Cl (stereo not drawn) | 333 | 10 | – | – | Ratio [3]: 2.21
9 | CNC(=O)NC1(c2ccccc2)CC2CCC(C1)N2C(c1ccccc1Cl)c1ccccc1Cl (stereo not drawn) | 27 | 2 | – | – | –
10 | CCNC(=O)C1(c2ccccc2)CC2CCC(C1)N2C(c1ccccc1Cl)c1ccccc1Cl (stereo not drawn) | 215 | 7 | – | – | Ratio [3]: 1.49
11 | NC1(c2ccccc2)CC2CCC(C1)N2C(c1ccccc1Cl)c1ccccc1Cl (stereo not drawn) | 458 | 4 | 76 | 4520 | –
12 | Cc1ccc(C(c2ccccc2Cl)N2C3CCC2CC(O)(C2CCCC2)C3)c(Cl)c1 (stereo not drawn) | 104 | 1.9 | 16 | 709 | –
13 | NC(=O)C1(c2ccc(Br)cc2)CC2CCC(C1)N2C(c1ccccc1Cl)c1ccccc1Cl (stereo not drawn) | – | 40 | – | – | Ratio [3]: 0.05
14 | Cc1ccnc(C2(O)C3CCC2CN(C(c2ccccc2Cl)c2ccccc2Cl)C3)c1 (stereo not drawn) | 3590 | 385 | – | – | –
15 | COC1(c2ccccc2)CC2CCC(C1)N2C(c1ccccc1Cl)c1ccccc1Cl (stereo not drawn) | 636 | 8 | 50 | 545 | –
16 | Cc1ccc(C(c2ccccc2Cl)N2C3CCC2CC(O)(C2=NCCCN2)C3)c(Cl)c1 (stereo not drawn) | 622 | 3 | 62 | – | Activity [7]: 29%
17 | OC1(c2ccccc2)CC2CCC(C1)N2C(c1ccccc1Cl)c1ccccc1Cl (stereo not drawn) | 22 | 3.4 | – | 337 | Activity [8]: Active; ED50 [9]: 0.4 mg/kg; Ki [10]: 3140 nM; Ki [11]: 109 nM; ED50 [6]: 0.4 mg/kg; Activity [12]: inactive; ED50 [13]: 1.4 mg/kg; Activity [14]: Active
18 | OC1(c2cncs2)CC2CCC(C1)N2C(c1ccccc1Cl)c1ccccc1Cl (stereo in doubt; 12b) | – | 3000 | – | – | –
19 | O=C(NC1(c2ccccc2)CC2CCC(C1)N2C(c1ccccc1Cl)c1ccccc1Cl)C1CC1 (stereo not drawn) | 996 | 11 | 35 | – | Activity [7]: 25%
20 | COc1ccc(CC2(O)CC3CCC(C2)N3C(c2ccccc2Cl)c2ccc(C)cc2Cl)nc1 (stereo not drawn) | 384 | 13 | 90 | – | Activity [7]: 31%
21 | C[C@H]1CN(C(c2ccccc2)c2ccccc2)CC[C@@]1(O)c1ccccc1 | – | 1570 | – | – | –
22 | O/N=C/C1(c2ccccc2)CC2CCC(C1)N2C(c1ccccc1Cl)c1ccccc1Cl (stereo not drawn) | 601 | 20 | 107 | – | Activity [7]: 29%
23 | NC(=O)C1(c2ccc(F)cc2)CC2CCC(C1)N2C(c1ccccc1Cl)c1ccccc1Cl (stereo not drawn) | 126 | 16 | 14 | 947 | Cmax [15]: 250 nM; ED50 [9]: 0.2 mg/kg; AUC(0-t) at 24 h [16]: 1.27 µM·h; Vdss [17]: 1.8 L/kg; bioavailability [18]: 45%; Ratio [3]: 0.27; Ki [10]: 1040 nM; Ki [11]: 752 nM; half-life [19]: 108 min; ED50 [6]: 0.03 mg/kg; CL/F [20]: 33 mL/min/kg; ED50 [13]: 2.7 mg/kg
